The results in this text go back to ChEMBL document CHEMBL3763088, “Design, synthesis, and biological evaluation of water-soluble amino acid prodrug conjugates derived from combretastatin, dihydronaphthalene, and benzosuberene-based parent vascular disrupting agents” (Bioorg Med Chem, 2016).

A short description of series [1]: Cytotoxicity against human SKOV3 cells assessed as growth inhibition after 48 hrs by SRB assay. The class given is functional, SK-OV-3. The method, boiled down: (§1)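 Cells kept at 37 °C, 5% CO2, up to passage 15. Plated at 7500 cells/well in DMEM with 5% FBS and 1% gentamycin, grown 24 h, then given 10-fold serial dilutions for 48 h. Fixed with 10% TCA (final), SRB-stained, read at 540 nm, normalized at 630 nm. GI50 is the concentration halving net protein staining versus controls, taken from optical density data.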
A general note: The SRB assay estimates cell density from bound dye.

The subject of series [2] is NCI-H460. The experiment in a line: Cytotoxicity against human NCI-H460 cells assessed as growth inhibition after 48 hrs by SRB assay. It is filed as functional. In a few lines: as §1
Series [3] can be described thus: Cytotoxicity against human DU145 cells assessed as growth inhibition after 48 hrs by SRB assay. The class given is functional, DU-145. The method, boiled down: as §1
In series [4] the target is T1, Leucine aminopeptidase (Sus scrofa, UniProt Q29571).
T1 sequence (Q29571 whole entry): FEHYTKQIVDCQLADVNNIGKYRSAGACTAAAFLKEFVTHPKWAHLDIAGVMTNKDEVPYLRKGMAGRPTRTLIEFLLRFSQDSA
The experiment in a line: Drug level assessed as porcine leucine aminopeptidase-mediated compound formation treated with (Z)-N,N''-(3-Methoxy-6-(3,4,5-trimethoxystyryl)-1,2-phenylene)bis(2-aminoacetamide) after 25 hrs using 1.5 units of enzyme by HPLC analysis. The settings on record: pig. It is filed as ADME. The method, boiled down: (§2)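 Porcine kidney microsomal LAP; units defined with 24 mM L-leucine p-nitroanilide in 50 mM sodium phosphate pH 7.2 at 37 °C. Enzyme preincubated in the same buffer at 37 °C, then substrate added. Aliquots were quenched with acetonitrile on ice, centrifuged and run on C18 HPLC (acetonitrile/water, 0.05% TFA, 1.0 mL/min, 22 °C, diode-array UV). Cleavage % from the parent/prodrug peak-area ratio; amounts from calibration curves.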

The target of series [5] is T1, Leucine aminopeptidase. Put plainly: Drug level assessed as porcine leucine aminopeptidase-mediated compound formation treated with (Z)-N,N''-(3-Methoxy-6-(3,4,5-trimethoxystyryl)-1,2-phenylene)bis(2-aminoacetamide) after 25 hrs using 0.12 units of enzyme by HPLC analysis. The class given is ADME. The settings on record: pig. In a few lines:
as §2

Series [6] has as its target T1, Leucine aminopeptidase. Put plainly: Drug level assessed as porcine leucine aminopeptidase-mediated compound formation treated with (Z)-N,N''-(3-Methoxy-6-(3,4,5-trimethoxystyryl)-1,2-phenylene)bis(2-aminoacetamide) after 25 hrs using 3.7 units of enzyme by HPLC analysis. It is filed as ADME. As to conditions: pig. The method, boiled down:
as §2

For the next series, the target named is Tubulin (Bos taurus, UniProt Q6B856+Q862L2+Q862F3). The experiment in a line: Inhibition of bovine brain tubulin polymerization preincubated for 15 mins by spectrophotometric analysis. In a few lines: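 Purified bovine brain tubulin, 1.0 mg/mL (10 μM), in 0.8 M monosodium glutamate pH 6.6 with 4% DMSO and varied compound. Temperature jumped from 0 to 30 °C; turbidity at 350 nm followed for 20 min.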

In series [7] the test system is MDA-MB-231. Put plainly: Induction of tumor-specific vascular damage in luciferase expressing human MDA-MB-231 cells xenografted in SCID mouse assessed as reduction in light emission at 15 mg/kg at 4 hrs post dose by bioluminescence imaging assay (reference value: 22%). The class given is functional. As to conditions: MDA-MB-231, 4 h. (In general: A xenograft is tissue or cells of one species grown in another, often human tumour cells in immunodeficient mice.)

For series [8], the system named is MDA-MB-231. Put plainly: Induction of tumor-specific vascular damage in luciferase expressing human MDA-MB-231 cells xenografted in SCID mouse assessed as reduction in light emission at 15 mg/kg at 24 hrs post dose by bioluminescence imaging assay (reference value: 24%). As to conditions: MDA-MB-231, 24 h. It is filed as functional.
Series [9] relates to MDA-MB-231. Put plainly: Induction of tumor-specific vascular damage in luciferase expressing human MDA-MB-231 cells xenografted in SCID mouse assessed as reduction in light emission at 10 mg/kg at 4 hrs post dose by bioluminescence imaging assay (reference value: 22%). The class given is functional. As to conditions: MDA-MB-231, 4 h.
Series [10] concerns MDA-MB-231. Put plainly: Induction of tumor-specific vascular damage in luciferase expressing human MDA-MB-231 cells xenografted in SCID mouse assessed as reduction in light emission at 10 mg/kg at 24 hrs post dose by bioluminescence imaging assay (reference value: 24%). It is filed as functional. The settings on record: MDA-MB-231, 24 h.
The target of series [11] is T1, Leucine aminopeptidase. Put plainly: Activity at porcine leucine aminopeptidase by HPLC analysis. It is filed as ADME. The settings on record: pig. The method, boiled down: as §2
For series [12], the target named is T1, Leucine aminopeptidase. Put plainly: Prodrug conversion assessed as porcine leucine aminopeptidase-mediated compound cleavage by HPLC analysis. The class given is ADME. As to conditions: pig. The method, boiled down:
as §2

Series [13] is described as follows: Cytotoxicity against human SKOV3 cells assessed as growth inhibition using compound dissolved in DMSO after 48 hrs by SRB assay. It is filed as functional. The settings on record: SK-OV-3, 48 h. In a few lines:
as §1

For series [14], the system named is NCI-H460. Put plainly: Cytotoxicity against human NCI-H460 cells assessed as growth inhibition using compound dissolved in DMSO after 48 hrs by SRB assay. The class given is functional. As to conditions: NCI-H460, 48 h. In a few lines: as §1
Series [15] can be described thus: Cytotoxicity against human DU145 cells assessed as growth inhibition using compound dissolved in DMSO after 48 hrs by SRB assay. It is filed as functional. The settings on record: DU-145, 48 h. In a few lines:
as §1

Series [16] is described as follows: Cytotoxicity against human SKOV3 cells assessed as growth inhibition using compound dissolved in water after 48 hrs by SRB assay. The settings on record: SK-OV-3, 48 h. The class given is functional. The method, boiled down: as §1
Series [17] concerns NCI-H460. Put plainly: Cytotoxicity against human NCI-H460 cells assessed as growth inhibition using compound dissolved in water after 48 hrs by SRB assay. As to conditions: NCI-H460, 48 h. The class given is functional. The method, boiled down: as §1
A short description of series [18]: Cytotoxicity against human DU145 cells assessed as growth inhibition using compound dissolved in water after 48 hrs by SRB assay. The class given is functional. The settings on record: DU-145, 48 h. The method, boiled down: as §1
In series [19] the target is T1, Leucine aminopeptidase. The experiment in a line: Prodrug conversion assessed as porcine leucine aminopeptidase-mediated compound cleavage at 25 hrs using 0.12 units of enzyme by HPLC analysis. As to conditions: pig. The class given is ADME. The method, boiled down: as §2

On to `COc1ccc(/C=C\c2cc(OC)c(OC)c(OC)c2)c(N)c1N`, for which the GI50 in series [1] (Homo sapiens, SK-OV-3, 48 h) turned out to be 23.5 nM; in the series on NCI-H460 [2] it was 35.9 nM; in [3] it was 39.1 nM. For the same compound, the Drug metabolism entry on Leucine aminopeptidase [4], at Leucine aminopeptidase [5] and on Leucine aminopeptidase [6] was “metabolite_detected” throughout. The compound further gave an IC50 on Tubulin of 1500 nM.
On to `COc1ccc2c(c1NC(=O)CN)CCC=C2c1cc(OC)c(OC)c(OC)c1.Cl`, for which the GI50 in series [1] stood at 48.5 nM; in the series with NCI-H460 [2], 42 nM; in [3], 58.5 nM. The inhibition in vivo at 15 mg/kg in the series on MDA-MB-231 [7] was 97%; in the series on MDA-MB-231 [8] it was 90%. Further, the inhibition in vivo at 10 mg/kg is 70% in the series on MDA-MB-231 [9] and 55% with MDA-MB-231 [10]. At Leucine aminopeptidase [11], this compound had an Activity of 15.5 µM/min. The Drug metabolism on Leucine aminopeptidase [12] is 100%.
Consider `COc1ccc(/C=C\c2cc(OC)c(OC)c(OC)c2)c(NC(=O)CN)c1NC(=O)CN.Cl.Cl`, for which the GI50 in series [13] is 39300 nM; in the series on NCI-H460 [14] it was more than 68500 nM; in series [15], more than 64700 nM; in series [16], more than 56400 nM; in the series on NCI-H460 [17], more than 96600 nM; in series [18], more than 90400 nM. For the same compound, the Drug metabolism on Leucine aminopeptidase [19] is reported as more than 95%; on Leucine aminopeptidase [12], less than 50%.

What is called GI50 is the concentration giving 50% growth inhibition. A word on the IC50: it is the midpoint of a concentration-inhibition curve. The low end stands for higher potency, the high end for lower potency. As a reminder, the inhibition in vivo is the share of the control response that was lost under treatment.
